ChEMBL document CHEMBL1128434, “Gonadotropin-releasing hormone antagonists: novel members of the azaline B family” (1995)

Experiments:
[1] = species on record: Rattus norvegicus; assay: Effect in the anti ovulatory assay (AOA) in rats expressed as no. of rats ovulating/No of rats treated at 1.0 mg; 3/11; assay type: functional
[2] = species on record: Rattus norvegicus; assay: Effect in the anti ovulatory assay (AOA) in rats expressed as no. of rats ovulating/No of rats treated at 0.5 mg; 4/4; assay type: functional
[3] = species on record: Rattus norvegicus; assay: Effect in the anti ovulatory assay (AOA) in rats expressed as no. of rats ovulating/No of rats treated at 1.0 mg; 6/6; assay type: functional
[4] = species on record: Rattus norvegicus; assay: Duration of action measured using castrated male rat assay to inhibit luteinizing hormone release.; fully active at 48 hr but not at 72 hr; assay type: functional
[5] = species on record: Rattus norvegicus; assay: Effect in the anti ovulatory assay (AOA) in rats expressed as no. of rats ovulating/No of rats treated at 2.5 mg; 0/9; assay type: functional
[6] = biological target: T1, Gonadotropin-releasing hormone receptor (Rattus norvegicus) (UniProt P30969); assay: Effect in the anti ovulatory assay (AOA) in rats expressed as no. of rats ovulating/No of rats treated at 2.5 mg; 0/8; assay type: functional
T1 sequence (whole entry): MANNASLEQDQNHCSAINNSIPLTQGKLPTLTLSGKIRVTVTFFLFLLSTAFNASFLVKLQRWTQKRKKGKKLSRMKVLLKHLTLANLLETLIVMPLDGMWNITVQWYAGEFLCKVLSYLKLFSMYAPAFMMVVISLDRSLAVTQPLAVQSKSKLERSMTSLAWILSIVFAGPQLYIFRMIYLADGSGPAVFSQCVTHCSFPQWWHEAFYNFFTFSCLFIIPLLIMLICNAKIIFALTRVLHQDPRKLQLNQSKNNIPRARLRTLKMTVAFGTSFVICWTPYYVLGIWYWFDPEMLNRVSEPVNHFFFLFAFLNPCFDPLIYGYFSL

[7] = species on record: Rattus norvegicus; assay: Effect in the anti ovulatory assay (AOA) in rats expressed as no. of rats ovulating/No of rats treated at 1.0 mg; 3/9; assay type: functional
[8] = biological target: T1, Gonadotropin-releasing hormone receptor (Rattus norvegicus); assay: Duration of action measured using castrated male rat assay to inhibit luteinizing hormone release.; fully active at 72 hr; assay type: functional
[9] = species on record: Rattus norvegicus; assay: Effect in the anti ovulatory assay (AOA) in rats expressed as no. of rats ovulating/No of rats treated at 1.0 mg; 5/5; assay type: functional
[10] = species on record: Rattus norvegicus; assay: Effect in the anti ovulatory assay (AOA) in rats expressed as no. of rats ovulating/No of rats treated at 2.5 mg; 4/8; assay type: functional
[11] = species on record: Rattus norvegicus; assay: Effect in the anti ovulatory assay (AOA) in rats expressed as no. of rats ovulating/No of rats treated at 50 mg; 4/4; assay type: functional
[12] = biological target: T1, Gonadotropin-releasing hormone receptor (Rattus norvegicus); assay: In vitro potency to inhibit GnRH-mediated LH secretion by cultured pituitary cells relative to [Ac-delta-Pro1,DFpa2,DTrp36]GnRH.; assay type: functional, cell-based; details: Pituitary gland cell
Procedure, shortened: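 Dispersed rat pituitary cells in culture; antagonist inhibition of GnRH-stimulated LH secretion. Potency expressed relative to standard antagonist [Ac-Δ3Pro1,D4FPhe2,DTrp3,6]GnRH taken as 1.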

[13] = species on record: Rattus norvegicus; assay: Effect in the anti ovulatory assay (AOA) in rats expressed as no. of rats ovulating/No of rats treated at 100 mg; 0/4; assay type: functional
[14] = species on record: Rattus norvegicus; assay: Effect in the anti ovulatory assay (AOA) in rats expressed as no. of rats ovulating/No of rats treated at 25 mg; 2/8; assay type: functional
[15] = species on record: Rattus norvegicus; assay: Effect in the anti ovulatory assay (AOA) in rats expressed as no. of rats ovulating/No of rats treated at 10 mg; 1/6; assay type: functional
[16] = species on record: Rattus norvegicus; assay: Effect in the anti ovulatory assay (AOA) in rats expressed as no. of rats ovulating/No of rats treated at 0.5 mg; 6/6; assay type: functional
[17] = species on record: Rattus norvegicus; assay: Effect in the anti ovulatory assay (AOA) in rats expressed as no. of rats ovulating/No of rats treated at 1.0 mg; 2/10; assay type: functional

## CC(=O)N[C@H](Cc1cnc2ccccc2c1)C(=O)N[C@H](Cc1ccc(Cl)cc1)C(=O)N[C@H](Cc1cccnc1)C(=O)N[C@@H](CO)C(=O)N[C@@H](Cc1ccc(Nc2n[nH]c(N)n2)cc1)C(=O)N[C@H](Cc1ccc(Nc2n[nH]c(N)n2)cc1)C(=O)N[C@@H](CC(C)C)C(=O)N[C@@H](CCCCNC(C)C)C(=O)N1CCC[C@H]1C(=O)N[C@H](C)N
[1]
  No. of rats ovulated: 3
[2]
  No. of rats ovulated: 4

## CC(=O)N[C@H](Cc1ccc2ccccc2c1)C(=O)N[C@H](Cc1ccc(Cl)cc1)C(=O)N[C@H](Cc1cccnc1)C(=O)N[C@@H](CO)C(=O)N[C@@H](Cc1ccc(Nc2n[nH]c(N)n2)cc1)C(=O)N[C@H](Cc1ccc(Nc2n[nH]c(N)n2)cc1)C(=O)N[C@@H](Cc1ccccc1)C(=O)N[C@@H](CCCCNC(C)C)C(=O)N1CCC[C@H]1C(=O)N[C@H](C)N
[3]
  No. of rats ovulated: 6
[4]
  Duration of action: Intermediate
[5]
  No. of rats ovulated: 0

## CC(=O)N[C@H](Cc1ccc2ccccc2c1)C(=O)N[C@H](Cc1ccc(Cl)cc1)C(=O)N[C@H](Cc1cccnc1)C(=O)N[C@@H](CO)C(=O)N[C@@H](Cc1ccc(NC=O)cc1)C(=O)N[C@H](Cc1ccc(NC=O)cc1)C(=O)N[C@@H](CC(C)C)C(=O)N[C@@H](CCCCNC(C)C)C(=O)N1CCC[C@H]1C(=O)N[C@H](C)N
[6]
  No. of rats ovulated: 0
[7]
  No. of rats ovulated: 3
[8]
  Duration of action: 72 h

## CC(=O)N[C@H](Cc1ccc2ccccc2c1)C(=O)N[C@H](Cc1ccc(Cl)cc1)C(=O)N[C@H](Cc1cccnc1)C(=O)N[C@@H](CO)C(=O)N[C@@H](Cc1ccc(NC(=O)CCl)cc1)C(=O)N[C@H](Cc1ccc(NC(=O)CCl)cc1)C(=O)N[C@@H](CC(C)C)C(=O)N[C@@H](CCCCNC(C)C)C(=O)N1CCC[C@H]1C(=O)N[C@H](C)N
[9]
  No. of rats ovulated: 5
[10]
  No. of rats ovulated: 4

## CC(=O)N[C@H](Cc1ccc2ccccc2c1)C(=O)N[C@H](Cc1ccc(Cl)cc1)C(=O)N[C@H](Cc1cccnc1)C(=O)N[C@@H](CO)C(=O)N[C@@H](Cc1ccc(NC(=O)Nc2ccccc2Cl)cc1)C(=O)N[C@H](Cc1ccc(NC(=O)Nc2ccccc2Cl)cc1)C(=O)N[C@@H](CC(C)C)C(=O)N[C@@H](CCCCNC(C)C)C(=O)N1CCC[C@H]1C(=O)N[C@H](C)N
[11]
  No. of rats ovulated: 4
[12]
  Relative potency: 0.1

## CC[C@H](C)[C@H](NC(=O)[C@H](CC(C)C)NC(=O)[C@@H](Cc1ccc(Nc2n[nH]c(N)n2)cc1)NC(=O)[C@H](Cc1ccc(Nc2n[nH]c(N)n2)cc1)N(C)C(=O)[C@H](CO)NC(=O)[C@@H](Cc1cccnc1)NC(=O)[C@@H](Cc1ccc(Cl)cc1)NC(=O)[C@@H](Cc1ccc2ccccc2c1)NC(C)=O)C(=O)N1CCC[C@H]1C(=O)N[C@H](C)N
[13]
  No. of rats ovulated: 0
[14]
  No. of rats ovulated: 2

## CC(=O)N[C@H](Cc1ccc(N)cc1)C(=O)N[C@H](Cc1ccc(Cl)cc1)C(=O)N[C@H](Cc1cccnc1)C(=O)N[C@@H](CO)C(=O)N[C@@H](Cc1ccc(Nc2n[nH]c(N)n2)cc1)C(=O)N[C@H](Cc1ccc(Nc2n[nH]c(N)n2)cc1)C(=O)N[C@@H](CC(C)C)C(=O)N[C@@H](CCCCNC(C)C)C(=O)N1CCC[C@H]1C(=O)N[C@H](C)N
[15]
  No. of rats ovulated: 1

## CC(=O)N[C@H](Cc1ccc2ccccc2c1)C(=O)N[C@H](Cc1ccc(Cl)cc1)C(=O)N[C@H](Cc1cccnc1)C(=O)N[C@@H](CO)C(=O)N[C@@H](Cc1ccc(NC(=O)CCCCCNc2n[nH]c(N)n2)cc1)C(=O)N[C@H](Cc1ccc(NC(=O)CCCCCNc2n[nH]c(N)n2)cc1)C(=O)N[C@@H](CC(C)C)C(=O)N[C@@H](CCCCNC(C)C)C(=O)N1CCC[C@H]1C(=O)N[C@H](C)N
[4]
  Duration of action: 48 h
[12]
  Relative potency: 0.48
[16]
  No. of rats ovulated: 6
[17]
  No. of rats ovulated: 2
